For orientation: inhibition means the drop in the measured response relative to a control, in per cent.

Data on 1 compound can be found in ChEMBL document CHEMBL6182829, “Developing peptide-based fusion inhibitors as an antiviral strategy utilizing coronin 1 as a template” (RSC Med Chem, 2025).

Molecules are shown by their SMILES. Calls of active or inactive are those of the source. The rule behind the calls is not given here. Where a SMILES comes first, the peptide text is derived from it.

For assay [1], the system named is Lipid bilayer. In words: Inhibition of PEG-induced DOPC/DOPE/DOPG/CH (50/30/10/10 mol%) (10 CH) small unilamellar vesicles fusion assessed as content mixing at 1:100 compound: lipid concentration preincubated for 10 mins followed by PEG addition by spectrofluorometric analysis (reference value: 33 %). The procedure, abridged:
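Tb3+-loaded (8 mM TbCl3) and DPA-loaded (80 mM) SUVs, external probe removed by Sephadex G-75, mixed 1:1 at 200 μM total lipid in 10 mM TES, 100 mM NaCl, 1 mM EDTA, 1 mM CaCl2, pH 7.4, 37 °C; 2 μM peptide added 10 min before 6% (w/v) PEG; Tb/DPA fluorescence rise over time, normalized with detergent; inhibition relative to no-peptide control.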

Assay [2] deals with Lipid bilayer. Put plainly: Inhibition of PEG-induced DOPC/DOPE/DOPG/CH (40/30/10/20 mol%) (20 CH) small unilamellar vesicles fusion assessed as content mixing at 1:100 compound: lipid concentration preincubated for 10 mins followed by PEG addition by spectrofluorometric analysis. A digest of the protocol: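 Content mixing by Tb3+/DPA complex fluorescence. Vesicles loaded with 8 mM TbCl3 or 80 mM DPA, external probe removed by gel filtration. Mixed 1:1 at 200 μM lipid; peptide 2 μM added 10 min before 6% (w/v) PEG, 37 °C. Normalised to co-encapsulated and detergent-treated samples.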

Consider `CC[C@H](C)[C@H](NC(=O)[C@H](CC(C)C)NC(=O)[C@H](C)NC(=O)[C@@H](NC(=O)[C@H](Cc1ccccc1)NC(=O)[C@H](CCCCN)NC(=O)[C@@H]1CCCN1C(=O)[C@H](CC(N)=O)NC(=O)[C@@H](NC(=O)[C@H](C)NC(=O)[C@H](CS)NC(=O)[C@H](Cc1ccccc1)NC(=O)CNC(=O)[C@H](CO)NC(=O)[C@H](CC(=O)O)NC(=O)[C@H](Cc1c[nH]c2ccccc12)NC(=O)[C@@H](NC(=O)[C@@H](N)[C@@H](C)O)[C@@H](C)O)C(C)C)C(C)C)C(=O)N[C@@H](CS)C(=O)N[C@@H](CCC(=O)O)C(=O)N[C@@H](C)C(=O)N[C@@H](CO)C(=O)NCC(=O)O` (H-TTWDSGFCAVNPKFVALICEASG-OH), for which the inhibition with Lipid bilayer [1] came out at 5%. For the same compound, the inhibition entry in the assay on Lipid bilayer [2] was “inactive”.
